Assay results reported in ChEMBL document CHEMBL4834419 (J Med Chem, 2021).

Columns and labels:
[1] = biological target: T1, Retinoic acid receptor alpha (Homo sapiens) (UniProt P10276); experiment: Agonist activity against human RARalpha in human HEK293T cells co-expressing pFR/pRL-Luc assessed as receptor activation at 10 uM incubated for 14 to 16 hrs by hybrid reporter gene assay relative to bexarotene; assay type: cell-based; conditions: filed as agonist, time 14-16 hrs
T1 sequence (whole entry): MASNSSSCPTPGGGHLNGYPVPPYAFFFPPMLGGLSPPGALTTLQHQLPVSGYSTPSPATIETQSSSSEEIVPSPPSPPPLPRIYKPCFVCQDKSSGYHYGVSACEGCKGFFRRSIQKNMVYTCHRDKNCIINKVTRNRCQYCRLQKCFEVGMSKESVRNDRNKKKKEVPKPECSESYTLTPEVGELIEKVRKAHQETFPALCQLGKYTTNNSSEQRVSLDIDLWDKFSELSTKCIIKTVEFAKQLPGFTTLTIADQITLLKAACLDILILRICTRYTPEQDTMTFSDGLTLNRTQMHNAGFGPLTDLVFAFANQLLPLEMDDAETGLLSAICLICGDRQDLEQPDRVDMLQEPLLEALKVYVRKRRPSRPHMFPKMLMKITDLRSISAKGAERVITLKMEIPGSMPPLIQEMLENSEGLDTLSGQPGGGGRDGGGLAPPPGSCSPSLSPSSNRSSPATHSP
Method in brief: (§1)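 Gal4 hybrid reporter assay in HEK293T cells, seeded 24 h before transfection (Lipofectamine LTX, Opti-MEM) with pFR-Luc, pRL-SV40 and pFA-CMV plasmid carrying the hinge region and LBD of the human receptor. After 5 h, compound added in 0.1% DMSO, with 0.1% DMSO alone as untreated control. Dual-Glo luciferase read after 14−16 h; firefly/renilla normalized; duplicates, ≥2 independent experiments.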

[2] = biological target: T2, Peroxisome proliferator-activated receptor alpha (Homo sapiens) (UniProt Q07869); experiment: Agonist activity against human PPARalpha in human HEK293T cells co-expressing pFR/pRL-Luc assessed as receptor activation at 10 uM incubated for 14 to 16 hrs by hybrid reporter gene assay relative to bexarotene; assay type: cell-based; conditions: filed as agonist, time 14-16 hrs; method in brief: as §1
T2 sequence (whole entry): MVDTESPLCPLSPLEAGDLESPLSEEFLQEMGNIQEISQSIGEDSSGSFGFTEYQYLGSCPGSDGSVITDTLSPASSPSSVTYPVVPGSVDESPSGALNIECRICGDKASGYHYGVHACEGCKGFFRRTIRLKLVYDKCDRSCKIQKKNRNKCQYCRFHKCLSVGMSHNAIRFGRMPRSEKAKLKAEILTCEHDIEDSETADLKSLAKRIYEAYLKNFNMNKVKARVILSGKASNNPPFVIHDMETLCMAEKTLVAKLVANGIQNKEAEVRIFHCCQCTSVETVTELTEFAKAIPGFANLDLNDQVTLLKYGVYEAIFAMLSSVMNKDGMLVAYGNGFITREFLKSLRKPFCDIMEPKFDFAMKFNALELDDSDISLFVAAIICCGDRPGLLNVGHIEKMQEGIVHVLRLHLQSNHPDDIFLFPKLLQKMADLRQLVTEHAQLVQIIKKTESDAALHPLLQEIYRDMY

[3] = biological target: T3, Peroxisome proliferator-activated receptor delta (Homo sapiens) (UniProt Q03181); experiment: Agonist activity against human PPARdelta in human HEK293T cells co-expressing pFR/pRL-Luc assessed as receptor activation at 10 uM incubated for 14 to 16 hrs by hybrid reporter gene assay relative to bexarotene; assay type: cell-based; conditions: filed as agonist, time 14-16 hrs; method in brief: as §1
T3 sequence (whole entry): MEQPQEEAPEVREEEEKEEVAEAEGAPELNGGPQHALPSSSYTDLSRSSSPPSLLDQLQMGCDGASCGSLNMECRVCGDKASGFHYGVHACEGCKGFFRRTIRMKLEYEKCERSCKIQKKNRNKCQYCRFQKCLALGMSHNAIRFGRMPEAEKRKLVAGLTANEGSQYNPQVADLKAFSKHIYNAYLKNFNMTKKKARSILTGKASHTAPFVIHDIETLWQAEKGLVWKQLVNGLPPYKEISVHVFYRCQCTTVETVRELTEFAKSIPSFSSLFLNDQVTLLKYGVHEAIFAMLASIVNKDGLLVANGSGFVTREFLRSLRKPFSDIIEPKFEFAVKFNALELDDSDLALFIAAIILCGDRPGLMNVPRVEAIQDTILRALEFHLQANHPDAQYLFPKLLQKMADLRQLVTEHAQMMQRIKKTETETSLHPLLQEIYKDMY

[4] = biological target: T4, Retinoic acid receptor RXR-gamma (Homo sapiens) (UniProt P48443); experiment: Agonist activity against human RXRgamma in human HEK293T cells co-expressing pFR/pRL-Luc assessed as receptor activation at 10 uM incubated for 14 to 16 hrs by hybrid reporter gene assay relative to bexarotene; assay type: cell-based; conditions: filed as agonist, time 14-16 hrs; method in brief: as §1
T4 sequence (whole entry): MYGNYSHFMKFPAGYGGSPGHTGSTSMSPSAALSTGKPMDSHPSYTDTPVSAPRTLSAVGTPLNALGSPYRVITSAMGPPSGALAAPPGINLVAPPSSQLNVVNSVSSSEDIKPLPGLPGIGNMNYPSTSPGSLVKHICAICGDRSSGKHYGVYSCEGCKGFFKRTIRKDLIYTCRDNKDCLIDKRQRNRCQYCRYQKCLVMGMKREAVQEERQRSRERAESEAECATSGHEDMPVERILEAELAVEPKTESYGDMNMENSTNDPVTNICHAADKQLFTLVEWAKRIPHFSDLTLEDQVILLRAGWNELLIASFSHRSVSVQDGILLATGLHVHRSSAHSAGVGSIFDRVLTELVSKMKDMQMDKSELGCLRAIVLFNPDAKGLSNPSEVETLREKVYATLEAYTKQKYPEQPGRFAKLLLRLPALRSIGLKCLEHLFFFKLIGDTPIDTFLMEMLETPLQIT

[5] = Half life in mouse at 10 mg/kg, po; assay type: ADME, organism-based; conditions: in vivo
Method in brief: (§2)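 Mice, n = 3, received a single oral dose of 10 mg/kg in water with 1% hydroxypropyl methylcellulose/Tween 80 (99:1). Tail-vein blood was drawn at 30 and 60 min and tissue collected at 3 h. Compound was quantified by LC−MS and PK derived by noncompartmental analysis.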

[6] = Cmax in mouse at 10 mg/kg, po; assay type: ADME, organism-based; parameters: route oral, dose 10 mg/kg; conditions: in vivo; method in brief: as §2

Activity [1]: 1% | Activity [2]: 2% | Activity [3]: 1% | Activity [4]: 27% | half-life [5]: > 3 h | Cmax [6]: 35000 ng/mL
SMILES: O=C(O)CCCc1cc(-c2cc(Cl)cc(Cl)c2)n(-c2ccccc2)n1
